ZTA counter: blocks Epstein-Barr virus ZTA, an EBNA-1 counter-screen | ZTA-DNA binding, fluorescence polarization | 320,000 compounds, 0.15% hits | inhibition, % at 11 µM | P03206; in the data active means inhibition above about 33%
Target sequence (P03206 whole entry, looked up): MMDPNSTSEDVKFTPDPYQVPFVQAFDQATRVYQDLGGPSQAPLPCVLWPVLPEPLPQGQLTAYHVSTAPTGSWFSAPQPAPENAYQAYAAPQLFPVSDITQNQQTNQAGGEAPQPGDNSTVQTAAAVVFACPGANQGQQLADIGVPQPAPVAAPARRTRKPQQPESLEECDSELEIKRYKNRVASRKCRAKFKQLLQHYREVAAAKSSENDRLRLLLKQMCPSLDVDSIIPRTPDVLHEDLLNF
HCV NS3 hel inh: HCV NS3 helicase inhibition | NS3 helicase DNA unwinding, Cy5 molecular beacon fluorescence | inhibition, % at 10.9 µM | 290,000 compounds, 0.56% hits;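 active means inhibition above the mean of all tested compounds plus 3 SD, set per campaign, cut at about 35% in these data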;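 further: 0% = DMSO wells and 100% = thioflavine S control wells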
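Control set: DMSO versus 110 µM thioflavine S; Material: NS3 helicase fragment of HCV; Measured by: Cy5 fluorescence at 0 and 60 min, beacon hairpin quenching; Read-out basis: percent inhibition from t60/t0 fluorescence ratio; Times: reaction time 60 min, 25 °C; Repeats: single replicate; Compound dosing: single dose, 10.9 µM nominal final, DMSO 0.8% final.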
FGF22 binding: binders of recombinant human FGF22 by thermal shift; SYPRO orange fluorescence; percent of sucrose octasulfate shift, DMSO zero; activity (Tm shift, normalised), % at 9.99 µM; 340,000 compounds, 1.5% hits;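 active means mean Tm shift, scaled 0 neutral to 100 positive control, at about 1.3% or above, every replicate too, limit read from the data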
Target sequence (Q9HCT0 whole entry, looked up): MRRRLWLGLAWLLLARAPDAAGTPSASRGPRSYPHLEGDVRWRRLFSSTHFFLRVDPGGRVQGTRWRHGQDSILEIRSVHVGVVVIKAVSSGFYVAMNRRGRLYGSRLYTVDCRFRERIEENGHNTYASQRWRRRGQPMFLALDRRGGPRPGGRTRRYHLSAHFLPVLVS
NR3A LBD binder: modulators (binders) of human NR3A ligand-binding domain | NR3A LBD differential scanning fluorimetry, Tm shift; 0% = protein alone, 100% = glycine-bound protein | Tm shift relative to glycine control, % at 25 µM | 340,000 compounds, 2.5% hits;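 active means melting temperature shift of at least 10% of the positive control shift, at one fixed dose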
DNA FID counter: displaces DNA intercalator in HCV helicase counter-screen; DNA fluorescent intercalator displacement, fluorescence; inhibition, % at 7.9 µM; 290,000 compounds, 0.17% hits; AID 1845; in the data active means inhibition above about 37%;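 further: 0% = vehicle and 100% = reference compound; higher means more ethidium bromide displaced from hairpin DNA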
EBNA-1 inh: blocks EBNA-1 binding to DNA. EBNA-1 DNA binding, fluorescence polarization. inhibition, % at 14.8 µM. 300,000 compounds, 0.34% hits; in the data active means inhibition above about 28%
Active calls of the source: *; x = not tested or not shown. Rows were chosen to be rich in hits. Some 3.6% of all compounds tested hit in one or more screens of this group.

SMILES	ZTA counter	HCV NS3 hel inh	FGF22 binding	NR3A LBD binder	DNA FID counter	EBNA-1 inh
O=C(Nc1ccccc1F)N[C@H]1CC[C@H](CCNC(=O)C2CCC2)O[C@@H]1CO	x	x	0	x	x	x
CC(C)C(=O)N=C1SC2CS(=O)(=O)CC2N1Cc1ccccc1 (stereo not given)	23	-13	43*	-2	-8	14
N#CCC(CNc1ncc(C(F)(F)F)cc1Cl)OC(=O)c1ccc(Cl)cc1 (stereo not given)	-7	-11	x	11*	-9	11
Cc1ccc2[nH]c(-c3cccc(F)c3)cc(=O)c2c1	-26	2	0	-1	-4	-5
COc1ccc(CCC(=O)O)c(C(CC(=O)O)C(=O)O)c1OS(=O)(=O)c1ccc(C)cc1 (stereo not given)	x	x	1.6*	x	x	x
CCCNC(=O)C[C@@H]1C[C@H]2c3cc(NC(=O)Cc4ccncc4)ccc3O[C@H]2[C@@H](CO)O1	x	x	0	x	x	x
COc1ccc(OC)c2c1sc(=NC(=O)C1CC1)n2C	14	3	0	0	-13	1
COc1ccc(/C=N/Nc2nc(N3CCCCC3)nc(N3CCCCC3)n2)cc1[N+](=O)[O-]	11	-6	0	-1	-3	1
CCCc1c(C(=O)N/N=C(\C)c2ccc3c(c2)OCO3)nnn1-c1nonc1N	x	x	0	x	x	x
COc1cccc(NC(=O)Cc2ccccc2)c1	-4	1	0	10*	-5	-4
O=C(N/N=C/c1ccc(O)cc1)c1csc2ccccc12	-9	-6	x	23*	-3	0
CCCCC(CCC(=O)O)(C(=O)OCC)c1csc(Nc2ccc(C)cc2)n1 (stereo not given)	16	28	0	-2	-31	-1
COc1ccc(C(=O)COC(=O)C2CCCN2C(=O)C23CC4CC(CC(C4)C2)C3)cc1 (stereo not given)	-3	3	43*	1	-7	10
Cc1ccc(C)c(NC(=O)CN(C)C(=O)c2ccc(S(=O)(=O)N(C)c3ccccc3)cc2)c1	6	x	0	1	x	x
C[C@@H]1CN([C@@H](C)CO)C(=O)c2cc(NC(=O)Nc3ccc4c(c3)OCO4)ccc2O[C@@H](C)CCCCO[C@@H]1CN(C)S(=O)(=O)c1cn(C)cn1	x	x	-1	x	x	x
COc1ccc(/C=C/C(=O)Nc2cc(C(F)(F)F)ccc2Cl)cc1	12	-1	x	15*	0	7
Cc1ccc(N2C(=O)CS/C2=C(\C(Cl)=C(Cl)Cl)[N+](=O)[O-])cc1	13	15	0	11*	1	8
CC(=O)Nc1ccc(C=CC=Cc2cccc([N+](=O)[O-])c2)cc1	x	x	0	-2	x	x
O=CNc1ccc2c3c(cccc13)-c1ccccc1-2	x	x	45*	2	x	x
COc1cc(OC)cc(C(=O)N[C@H](C(=O)OCc2cc(=O)oc3cc(C)ccc23)C(C)C)c1	-6	3	x	-8	-1	3
CC(C)c1ccc(Nc2nc(N3CCOCC3)nc(N3CCOCC3)n2)cc1	x	x	1.6*	x	x	x
CCN(CC)CCNC(=S)Nc1ccc2nc(N3CCN(CC)CC3)cc(C)c2c1	-11	-3	0	1	39*	0
O=C(COC(=O)COc1ccccc1)Nc1cccc([N+](=O)[O-])c1	13	-3	0	-2	3	10
O=[N+]([O-])c1ccc(-c2ccc(/C=N/Nc3nc(N4CCCC4)nc(N4CCCC4)n3)o2)cc1	11	3	0	1	0	8
O=C(Cc1ccccc1)Nc1ccc(-c2nnc(-c3ccco3)o2)cc1	-6	7	x	-17	-11	4
SMILES	ZTA counter	HCV NS3 hel inh	FGF22 binding	NR3A LBD binder	DNA FID counter	EBNA-1 inh
Cc1cccc(N2C(=O)C3C4CC(=O)C(c5ccccc54)C3C2=O)c1C (stereo not given)	-22	-2	42	11*	-14	-8
Cc1ccc(-c2nc(CS(=O)(=O)CC(=O)NCCCN(Cc3ccccc3)C(C)C)c(C)o2)cc1	-6	-54	0	3	37*	-17
COc1ccc(NC(=O)N(C)C[C@@H]2Oc3c(NC(=O)C4CCOCC4)cccc3C(=O)N([C@H](C)CO)C[C@H]2C)cc1	x	x	0	x	x	x
CC(=O)Oc1ccc(N(C(C)=O)S(=O)(=O)c2cccs2)cc1	0	6	x	0	-5	-13
O=C(Nc1ccc2nn(-c3ccccc3)nc2c1)c1cccs1	20	-9	0	25*	7	12
CO[C@@H]1CN(C)C(=O)c2cc(NS(=O)(=O)c3cn(C)cn3)ccc2OC[C@H](C)N(Cc2cccc(F)c2)C[C@@H]1C	x	x	0	x	x	x
Cc1cc2cc(CNC(=S)Nc3ccc(OC(F)(F)F)cc3)ccc2[nH]1	-6	-32	0	12*	-2	-8
CCOC(=O)c1ccc(NC(=O)Oc2ccccc2)cc1	-17	-1	x	34*	0	5
COc1ccc(S(=O)(=O)Nc2cccc3c2O[C@@H](CN(C)S(=O)(=O)c2ccc(F)cc2)[C@@H](C)CN([C@H](C)CO)C3=O)cc1	x	x	0	x	x	x
CC(=O)Nc1ccc(NC(=O)c2cc(-c3cc(C)c(C)cc3O)n[nH]2)cc1	0	6	0	32*	-6	-13
CC[N+](CC)(CCCCS(=O)(=O)[O-])CCNP1(=O)C=C(c2ccccc2)OC(c2ccccc2)=C1	-17	-2	44*	-2	-9	-14
Cc1ccc(Nc2nc(=O)c3cc([N+](=O)[O-])ccc3s2)cc1	3	4	0	13*	-1	7
O=C(CN1C(=O)S/C(=C\c2ccccc2)C1=O)Nc1cc([N+](=O)[O-])ccc1O	7	16	0	23*	43*	13
O=C(CSCc1ccccc1)NCCCN1CCOCC1	4	7	44*	0	4	12
COc1ccccc1NC(=O)C1=C(C)NC(=O)NC1c1cccs1 (stereo not given)	10	6	0	-4	-2	6
Cc1cc(C(=O)Nc2ccc3c(c2)C(=O)N(C)[C@H]2CC[C@@H](CC(=O)N[C@H](C)c4ccccc4)O[C@@H]2CO3)no1	x	x	0	x	x	x
O=C(C1CC1)N1CC2(C1)[C@H](c1ccccc1)[C@@H](CO)N2S(=O)(=O)c1ccccc1	x	x	0	x	x	x
COc1ccc(S(=O)(=O)N(C)C[C@@H]2Oc3ccc(NC(=O)C4CC4)cc3CC(=O)N([C@H](C)CO)C[C@H]2C)cc1	x	x	0	x	x	x
CC(C)Cn1c(N)c(C(=O)COC(=O)c2ccc([N+](=O)[O-])o2)c(=O)n(C)c1=O	-4	-6	43*	-5	1	2
S=C(Nc1ccc2nsnc2c1)NC1CCCCC1	2	-8	0	-5	-4	-11
S=C(NCCc1ccccc1)NCCc1ccccc1	4	-18	x	26*	-2	-5
CCC(=O)N1CCc2cc(S(=O)(=O)N(C)c3ccc(OC)cc3OC)ccc21	-12	-9	0	-1	-29	-24
COc1ccc(NC(=O)Nc2sc(=S)n(C)c2C)cc1	-17	7	1	24*	-1	-3

Assay outcomes (PubChem)
